Each compound was assayed against T1, Transient receptor potential cation channel subfamily V member 1 (Homo sapiens, UniProt Q8NER1) (assay: Inhibition of 100 nM capsaicin effect on intracellular [Ca2+] concentration in HEK293 cells expressing human TRPV1; (weak agonist activity)).
T1 sequence (Q8NER1 whole entry): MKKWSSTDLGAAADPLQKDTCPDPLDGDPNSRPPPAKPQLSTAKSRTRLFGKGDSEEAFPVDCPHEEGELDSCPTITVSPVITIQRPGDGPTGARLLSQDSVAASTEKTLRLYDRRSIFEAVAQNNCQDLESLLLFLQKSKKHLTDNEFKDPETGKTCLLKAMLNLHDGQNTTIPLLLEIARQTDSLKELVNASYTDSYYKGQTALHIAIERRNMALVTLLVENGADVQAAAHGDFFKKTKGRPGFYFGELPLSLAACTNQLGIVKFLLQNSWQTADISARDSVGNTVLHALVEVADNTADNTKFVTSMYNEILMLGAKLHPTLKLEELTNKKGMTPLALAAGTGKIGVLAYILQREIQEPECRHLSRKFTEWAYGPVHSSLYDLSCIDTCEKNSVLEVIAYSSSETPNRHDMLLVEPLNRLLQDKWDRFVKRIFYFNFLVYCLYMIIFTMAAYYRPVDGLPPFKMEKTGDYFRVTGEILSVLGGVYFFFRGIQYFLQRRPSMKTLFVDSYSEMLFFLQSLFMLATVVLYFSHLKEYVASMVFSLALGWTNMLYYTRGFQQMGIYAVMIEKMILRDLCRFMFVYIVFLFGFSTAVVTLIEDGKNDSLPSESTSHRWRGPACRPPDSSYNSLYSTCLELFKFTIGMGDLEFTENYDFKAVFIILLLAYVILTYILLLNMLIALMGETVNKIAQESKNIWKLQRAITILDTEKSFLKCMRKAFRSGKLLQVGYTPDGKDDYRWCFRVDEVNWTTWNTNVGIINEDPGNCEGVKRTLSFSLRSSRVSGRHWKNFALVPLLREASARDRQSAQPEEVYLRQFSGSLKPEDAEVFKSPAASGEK
Type: functional, cell-based
Method in brief: (§1)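 HEK293 cells stably overexpressing human TRPV1, grown in MEM with nonessential amino acids, 10% FCS and 0.2 mM glutamine. Plated on poly-L-lysine one day before use. Loaded 2 h at 25 °C with 4 μM Fluo-3 AM plus 0.04% Pluronic, then trypsinized into Tyrode pH 7.4 in a stirred cuvette. Compounds added 10 min before 100 nM capsaicin. Fluorescence read at 25 °C (ex 488/em 540 nm). IC50 from half-maximal inhibition.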
`CCCCCCCCC(=O)NCc1cc(OC)c(O)c(-c2cc(CNC(=O)CCCCCCCC)cc(OC)c2O)c1` was tested, and the IC50 was > 20000 nM.

What follows are compounds tested against T1, Transient receptor potential cation channel subfamily V member 1 (assay: Inhibition of 100 nM capsaicin effect on intracellular [Ca2+] concentration in HEK293 cells expressing human TRPV1).
Type: cell-based
Method in brief: as §1, with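 “capsaicin.” for “capsaicin. Fluorescence read at 25 °C (ex 488/em 540 nm).”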
Compound `Oc1cc2c(cc1O)CN(C(=S)NCCc1ccc(Cl)cc1)CCC2` [CAPSAZEPINE] has an IC50 of 56.2 nM. `CCCCCCCCC(=O)NCc1cc(OC)c(O)cc1Br` showed an IC50 of 16.1 nM. With `C=C(C)[C@]12C[C@@H](C)[C@@]3(OCc4ccccc4)[C@@H](C=C(COC(=O)Cc4cc(I)c(O)c(OC)c4)C[C@]4(O)C(=O)C(C)=C[C@@H]34)[C@H]1OCO2` the IC50 was 0.4 nM. `CCCCCCCCC(=O)NCc1ccc(O)c(OC)c1[N+](=O)[O-]` showed an IC50 of 11000 nM. `CCCCCCCCC(=O)NCc1cc(OC)c(O)cc1I` gave an IC50 of 10 nM. With `CCCCCCCCC(=O)NCc1cc(Cl)c(O)c(OC)c1` the IC50 was 631 nM. For `CCCCCCCCC(=O)NCc1ccc(O)c(OC)c1NC(C)=O`, the IC50 was 9540 nM. `CCCCC/C=C/C/C=C/C/C=C/C/C=C/CCCC=O` showed an IC50 of 51 nM. Work on `CCCCCCCCC(=O)NCc1cc(I)c(O)c(OC)c1` yielded an IC50 of 126 nM. In the case of `CCCCCCCCC(=O)NCc1cc(OC)c(O)cc1Cl`, the IC50 is reported as 50.3 nM. `CCCCCCCCC(=O)NCc1cc(Br)c(O)c(OC)c1` showed an IC50 of 252 nM.
